Here are results for 1 molecule from ChEMBL document CHEMBL5653614, “Rescue of fragile X syndrome phenotypes in Fmr1 KO mice by the small-molecule PAK inhibitor FRAX486” (Proc Natl Acad Sci U S A, 2013).

Data set [1] deals with Mus musculus. Kind of data set: Protective activity in Fmr1 FVB.129P2-Pde6b+ Tyr c-ch/AntJ wild type mouse assessed as change in basal dendritic spine density in cortical neuron at 20 mg/kg, sc and measured after 8 hrs by Golgi-Cox technique analysis. It counts as functional, organism-based. As to conditions: Cortical neurone.
Data set [2] relates to Mus musculus. Kind of data set: Protective activity in Fmr1 knockout FVB.129P2-Fmr1tm1Cgr/J mouse assessed as decrease in apical dendritic spine density in layer II/III pyramidal neurons segment 7 at 20 mg/kg, sc and measured after 8 hrs by Golgi-Cox technique analysis. It is filed as functional, organism-based. In a few lines: (§1)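 Adult male WT and Fmr1 KO FVB mice given 20 mg/kg s.c. or vehicle; brains collected 8 h later and Golgi stained. Apical dendrites of layer II/III pyramidal neurons in temporal cortex, originating 50–100 µm from the soma, were divided into ten 10-µm segments and spines counted. 40–60 neurons from 4–6 mice per group; one-way ANOVA.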

A short description of data set [3]: Drug concentration in FVB.129P2 mouse plasma at 20 mg/kg,sc and measured upto 18 hrs by LC-MS/MS analysis. It counts as ADME, organism-based. In a few lines:
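WT FVB.129P2 mice got one s.c. injection of 20 mg/kg (2 mg/mL in 20% hydroxypropyl-β-cyclodextrin). Blood and forebrain were collected at time points from 15 min to 24 h. Forebrain was weighed, snap-frozen and homogenized in 2 volumes of cold PBS. Drug quantified by LC-MS/MS. n = 2–3, mean ± SEM.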

The subject of data set [4] is Mus musculus. The experiment in a line: Anti-seizure activity against 124dB loud auditory stimulus induced Fmr1 knockout FVB.129P2-Fmr1tm1Cgr/J mouse model of audiogenic seizure assessed as decrease in sound-induced wild running at 20 mg/kg,sc for 8 hrs followed by audiogenic seizure induction by audiogenic seizure assay (Rvb=100%). It is filed as functional. More on the design: scale not given: the % may be the effect or the level left. In a few lines: (§2)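 Adult male mice (10–17 wk). Single s.c. dose (0, 10, 20 or 30 mg/kg) in 20% (wt/vol) hydroxypropyl-β-cyclodextrin vehicle; AGS induced 8 h later. Mouse acclimated 2 min in a clear acrylic two-chamber box, then exposed to a 124 dB sound. Scored as percentage of animals showing each sequential phase (wild running, seizure, death by respiratory arrest); χ2 test against vehicle.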

Data set [5] has as its system Mus musculus. Kind of data set: Protective activity in Fmr1 knockout FVB.129P2-Fmr1tm1Cgr/J mouse assessed as decrease in apical dendritic spine density in layer II/III pyramidal neurons segment 4 at 20 mg/kg, sc and measured after 8 hrs by Golgi-Cox technique analysis. It is filed as functional, organism-based. An outline of the steps:
as §1

Data set [6] deals with Mus musculus. Kind of data set: Anti-seizure activity against 124dB loud auditory stimulus induced Fmr1 knockout FVB.129P2-Fmr1tm1Cgr/J mouse model of audiogenic seizure assessed as decrease in sound-induced wild running at 30 mg/kg,sc for 8 hrs followed by audiogenic seizure induction by audiogenic seizure assay (Rvb=100%). It counts as functional. Set-up: scale not given: the % may be the effect or the level left. In a few lines: as §2

For data set [7], the system named is Mus musculus. The experiment in a line: Protective activity in Fmr1 knockout FVB.129P2-Fmr1tm1Cgr/J mouse assessed as decrease in apical dendritic spine density in layer II/III pyramidal neurons segment 5 at 20 mg/kg, sc and measured after 8 hrs by Golgi-Cox technique analysis. It counts as functional, organism-based. An outline of the steps:
as §1

Data set [8] has as its system Mus musculus. Kind of data set: Protective activity in Fmr1 knockout FVB.129P2-Fmr1tm1Cgr/J mouse model of Fragile X syndrome assessed as motor coordination at 20 mg/kg, sc and measured for 4 to 5.25 hrs by rotarod test. It counts as functional, organism-based. Particulars: time 4-5.25 hrs. In a few lines:
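Adult male Fmr1 KO mice (FVB background, 10–17 wk old) got FRAX486 s.c. at 20 mg/kg as a 2 mg/mL solution in 20% (wt/vol) hydroxypropyl-β-cyclodextrin; vehicle-only controls. Rotarod was run 4–5.5 h after dosing. Latency to fall or jump off the rotating cylinder was recorded, with a maximum of 3 min. Three trials 30–40 min apart were averaged per mouse.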

Data set [9] relates to Mus musculus. Kind of data set: Protective activity in FVB.129P2-Pde6b+ Tyr c-ch/AntJ wild type mouse assessed as balance on accelerating rotarod at 20 mg/kg, sc and measured for 4 to 5.25 hrs by rotarod test. It is filed as functional, organism-based. As to conditions: time 4-5.25 hrs. In a few lines: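 Adult male WT and Fmr1 KO mice tested 4–5.5 h after s.c. 20 mg/kg or vehicle. Latency to fall or jump off the rotating cylinder recorded (max 3 min). Three trials per mouse, 30–40 min apart; per-mouse average latency compared.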
A general note: The rotarod test checks motor coordination on a turning rod.

In data set [10] the test system is Mus musculus. Kind of data set: Protective activity in Fmr1 knockout FVB.129P2-Fmr1tm1Cgr/J mouse assessed as change in basal dendritic spine density in cortical neuron at 20 mg/kg, sc and measured after 8 hrs by Golgi-Cox technique analysis. It counts as functional, organism-based. As to conditions: Cortical neurone.
In data set [11] the test system is Mus musculus. The experiment in a line: Protective activity in FVB.129P2-Pde6b+ Tyr c-ch/AntJ wild type mouse assessed as decrease in time spent in moving at 20 mg/kg, sc for 5 days and measured for 30 mins by open field assay. It counts as functional, organism-based. Particulars: time 5.0 day. An outline of the steps: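 Adult male WT and Fmr1 KO mice dosed s.c. at 20 mg/kg or vehicle for 5 d; tested 4–5.5 h after dosing. Single mouse in a novel open field for 30 min, tracked by infrared sensors in 1-min bins; bar-graph values averaged over minutes 18–30. Mice beyond 2 SD in total distance, or immobile for 5 consecutive minutes, were excluded.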

Data set [12] deals with Mus musculus. The experiment in a line: Protective activity in Fmr1 FVB.129P2-Pde6b+ Tyr c-ch/AntJ wild type mouse assessed as change in apical dendritic spine density in cortical neuron at 20 mg/kg, sc and measured after 8 hrs by Golgi-Cox technique analysis. It is filed as functional, organism-based. Particulars: Cortical neurone.
For data set [13], the system named is Mus musculus. Kind of data set: Anti-seizure activity against 124dB loud auditory stimulus induced Fmr1 knockout FVB.129P2-Fmr1tm1Cgr/J mouse model of audiogenic seizure assessed as decrease in sound-induced seizure at 20 mg/kg,sc and measured after 5 days by audiogenic seizure assay (Rvb=100%). It counts as functional. More on the design: scale not given: the % may be the effect or the level left. As to conditions: time 5 day. An outline of the steps:
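Fmr1 KO mice received one s.c. dose of vehicle or 20 mg/kg in hydroxypropyl-β-cyclodextrin; the AGS assay (124 dB stimulus after 2 min acclimation) was run 5 d later. Seizure incidence recorded.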

The subject of data set [14] is Mus musculus. The experiment in a line: Protective activity in Fmr1 knockout FVB.129P2-Fmr1tm1Cgr/J mouse model of Fragile X syndrome assessed as increase in testicular weight at 20 mg/kg, sc for 21 days. It is filed as functional, organism-based. As to conditions: time 21.0 day.
Data set [15] in a line: Tmax in FVB.129P2 mouse plasma at 20 mg/kg,sc by LC-MS/MS analysis. It counts as ADME, organism-based. An outline of the steps:
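WT FVB.129P2 mice received a single s.c. injection of 20 mg/kg FRAX486 in 20% (wt/vol) hydroxypropyl-β-cyclodextrin. Blood was collected at time points from 15 min to 24 h, n = 2–3 per point. Plasma drug levels were quantified by LC-MS/MS and reported as mean ± SEM.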

The test system of data set [16] is Mus musculus. The experiment in a line: Protective activity in Fmr1 knockout FVB.129P2-Fmr1tm1Cgr/J mouse assessed as decrease in apical dendritic spine density in layer II/III pyramidal neurons segment 8 at 20 mg/kg, sc and measured after 8 hrs by Golgi-Cox technique analysis. It is filed as functional, organism-based. In a few lines:
as §1

The target in data set [17] is Serine/threonine-protein kinase PAK 4 (Homo sapiens, UniProt O96013). Kind of data set: Inhibition of PAK4 (unknown origin) by Z'-LYTE functional assay. An outline of the steps: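 Full-length PAK isoforms phosphorylating an optimized peptide substrate in a Z-LYTE biochemical kinase assay, 10-point inhibitor titration. Duplicates (n = 2, mean ± SEM) plotted semilog; IC50 from a variable-slope sigmoidal dose–response fit.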
Chain of Serine/threonine-protein kinase PAK 4 (O96013 whole entry, canonical isoform): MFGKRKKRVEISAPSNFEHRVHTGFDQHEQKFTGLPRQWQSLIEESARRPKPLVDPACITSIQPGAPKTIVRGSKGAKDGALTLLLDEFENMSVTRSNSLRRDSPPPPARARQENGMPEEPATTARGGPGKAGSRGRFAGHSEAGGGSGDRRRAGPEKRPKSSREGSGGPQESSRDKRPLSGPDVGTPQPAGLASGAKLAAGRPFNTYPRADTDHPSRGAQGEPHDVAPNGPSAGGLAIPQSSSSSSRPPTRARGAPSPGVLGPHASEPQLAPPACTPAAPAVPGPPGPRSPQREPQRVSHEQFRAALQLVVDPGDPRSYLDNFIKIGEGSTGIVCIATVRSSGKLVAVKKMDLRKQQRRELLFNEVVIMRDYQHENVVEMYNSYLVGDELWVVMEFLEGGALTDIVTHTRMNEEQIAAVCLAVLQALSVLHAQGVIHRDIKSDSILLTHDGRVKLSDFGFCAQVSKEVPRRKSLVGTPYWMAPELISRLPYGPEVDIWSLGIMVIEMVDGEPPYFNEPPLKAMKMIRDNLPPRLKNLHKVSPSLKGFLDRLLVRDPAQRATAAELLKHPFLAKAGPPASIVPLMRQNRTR

Activity calls are given as the source filed them. The rule behind the calls is not given here.

Usually Tmax stands for the time from dosing to the highest level. For orientation: IC50 means the midpoint of a concentration-inhibition curve. In the case of `CCn1c(=O)c(-c2ccc(Cl)cc2Cl)cc2cnc(Nc3ccc(N4CCNCC4)c(F)c3)nc21`, the outcome in data set [1], in data set [2], in data set [7], in data set [8], in [9] and in data set [10] was inactive. Also, the result in data set [12], in data set [14] and in [16] was inactive. This molecule registered a concentration at 18 h in [3] of over 100 ng/mL. The Activity is 25% in data set [4], 0% in data set [6] and 100% in data set [13]. Besides, the outcome in [5] and in data set [11] was Active. Further, in data set [15], the Tmax was 15 min. In data set [17], half-maximal inhibition (IC50) was put at 779 nM.
